Measured values published in ChEMBL document CHEMBL1149554, “Dual bioactivity of resveratrol fatty alcohols: differentiation of neural stem cells and modulation of neuroinflammation” (2007).

Columns and labels:
[1] = system: Neuron; test: Neuronal differentiation activity assessed as increase in number of neurons at 0.1 uM in relative to control; format: functional, Homo sapiens
Procedure, shortened: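 Neurospheres (undifferentiated aggregates containing 5–10% neural stem cells, raised with EGF and bFGF) were treated with compound and scored for differentiation into neurons. The % of neurons was compared with ethanol vehicle control, or divided by the % of neurons obtained with retinoic acid treatment. Neuron morphology was also rated qualitatively. Each compound was tested in at least three independent experiments.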

[2] = system: Neuron; test: Neuronal differentiation activity assessed as increase in number of neurons at 0.1 uM in relative to 5 uM retinoic acid
[3] = Inhibition of LPS-stimulated TNFalpha production in mouse MMGT12 cells after 24 hrs by ELISA; format: functional; set-up: scale not given: the % may be the effect or the level left
Procedure, shortened: (§1)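 Mouse MMGT-12 microglial cells stimulated with LPS in the presence or absence of test compound at several concentrations. Supernatants were collected, and accumulated NO was measured at 48 h by the Griess method and secreted TNF-α at 24 h by ELISA. Data are expressed as % of the LPS-only control, as mean ± SEM of three independent experiments.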

[4] = Inhibition of LPS-stimulated nitric oxide production in mouse MMGT12 cells after 48 hrs; format: functional; set-up: scale not given: the % may be the effect or the level left; procedure, shortened: as §1

| Compound | Activity [1] [%] | Activity [2] | Activity [3] [%] | Activity [4] [%] |
| --- | --- | --- | --- | --- |
| COc1ccc(/C=C/c2cc(OC)c(CCCCCCCCCCCCO)c(OC)c2)cc1 | 188 | – | – | – |
| COc1ccc(/C=C/c2cc(OC)c(CCCCCCCCCCCCCCO)c(OC)c2)cc1 | 135 | – | – | – |
| OCCCCCCCCCCc1c(O)cc(/C=C/c2ccc(O)cc2)cc1O | 108 | 0.53 | – | – |
| OCCCCCCCCCCCCCCc1c(O)cc(/C=C/c2ccc(O)cc2)cc1O | 160 | – | – | – |
| CCCCCCCCCCCCc1c(O)cc(/C=C/c2ccc(O)cc2)cc1O | 106 | 0.52 | – | – |
| COc1ccc(/C=C/c2cc(OC)c(CCCCCCCCCCO)c(OC)c2)cc1 | 147 | – | – | – |
| COc1ccc(/C=C/c2cc(OC)c(CCCCCCCCCCCCCCCCO)c(OC)c2)cc1 | 107 | 0.53 | – | – |
| OCCCCCCCCCCCCc1c(O)cc(/C=C/c2ccc(O)cc2)cc1O | 263 | – | 30 | 50 |
| Oc1ccc(/C=C/c2cc(O)cc(O)c2)cc1 [RESVERATROL] | 105 | 0.52 | – | – |
| CC1=C(/C=C/C(C)=C/C=C/C(C)=C/C(=O)O)C(C)(C)CCC1 [TRETINOIN] | 203 | – | – | – |
